HTR2A ag – activates the mouse 5-HT2A serotonin receptor | activation, % at 7.6 µM | hit rate 0.66% among 360,000 | CHO-K1 mHTR2A beta-arrestin complementation, luminescence; percent of 30 µM serotonin response | P35363;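 active = activation above a run cutoff, the mean activation of all tested compounds plus 3 SD, cut at about 14% in these data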;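 also: 0% = plate median of compound wells and 100% = 30 µM serotonin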
MC4R barr agon – activates human MC4R beta-arrestin recruitment; activation, % at 8.9 µM; P32245; U2OS MC4R beta-arrestin complementation, luminescence; percent of melanotan II response, DMSO zero; hit rate 0.98% among 360,000;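 active = activation above a per-plate cutoff, the mean activation of sample wells on that plate plus 3 SD, cut at about 8% in these data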
MC4R antagonist – blocks human MC4R cAMP signaling; AID 540295; hit rate 0.48% among 360,000; P32245; inhibition, % at 6.5 µM; MC4R-expressing cells, MTII-stimulated cAMP, LANCE TR-FRET;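 active = inhibition above its plate's cutoff, the mean of tested wells on that plate plus 3 SD, cut at about 29% in these data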;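 also: 0% = Melanotan II alone and 100% = Melanotan II plus saturating MCL0020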
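Material – human MC4R-expressing U2OS cells · Repeats – no replicates · Detection – TR-FRET with Eu-cAMP and labeled anti-cAMP, 671 nm · Times – compound 30 min, challenge 1 h, detection 1 h · Compound – single nominal compound dose of 6.5 µM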
FXN GAA850 act – frataxin GAA850 promoter activation; HEK293 lucGAA850 FXN promoter luciferase reporter, 24 h; percent of 10 µM SAHA response; hit rate 0.56% among 360,000; activation, % at 6 µM;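 active = activation above the average of all compounds screened plus 3 SD, cutoff fixed separately per campaign, cut at about 7.5% in these data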;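 also: 0% = DMSO wells and 100% = 10 µM SAHA wells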
AHR activator – activators of human aryl hydrocarbon receptor | hit rate 2.5% among 320,000 | AHR-responsive luciferase reporter cells, luminescence | AID 2796 | activation, % at 5 µM; in the data active = activation above about 47%;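 also: 0% = vehicle wells and 100% = reference agonist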
AHR act cf – human AHR activation, confirmation; hit rate 87% among 2,300; human cells, AHR-responsive luciferase reporter, luminescence; AID 2845; shares compounds with AHR activator; activation, % at 9 µM; in the data active = activation above about 49%;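 also: HepG2 hepatoma cells carrying a DRE-driven firefly luciferase reporter; 0% = vehicle wells and 100% = reference agonist wells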
PXR counter – PXR activation, counter-screen for AHR activators; cell-based PXR reporter, luciferase luminescence; shares compounds with AHR activator; hit rate 88% among 2,300; AID 434939; activation, % at 11.6 µM; in the data active = activation above about 11%;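 also: human hepatoma DPX-2 cells expressing full-length human PXR; 0% = DMSO and 100% = reference agonist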
Target sequence (O75469 whole entry, looked up): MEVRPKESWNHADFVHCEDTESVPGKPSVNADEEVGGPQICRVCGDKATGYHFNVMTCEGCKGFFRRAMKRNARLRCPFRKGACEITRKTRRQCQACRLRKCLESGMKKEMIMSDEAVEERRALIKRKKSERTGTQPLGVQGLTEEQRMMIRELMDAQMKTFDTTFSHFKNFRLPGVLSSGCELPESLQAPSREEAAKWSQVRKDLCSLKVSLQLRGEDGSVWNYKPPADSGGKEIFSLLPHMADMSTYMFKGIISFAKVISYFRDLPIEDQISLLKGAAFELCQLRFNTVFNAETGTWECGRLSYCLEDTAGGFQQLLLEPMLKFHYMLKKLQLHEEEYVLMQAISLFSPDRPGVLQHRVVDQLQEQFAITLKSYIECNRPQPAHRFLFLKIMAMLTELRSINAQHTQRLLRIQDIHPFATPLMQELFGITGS
Numbers without * were called inactive; · = not tested or not shown. An excerpt weighted towards active compounds, which were near 4.7% of everything screened.

SMILES	HTR2A ag	MC4R barr agon	MC4R antagonist	FXN GAA850 act	AHR activator	AHR act cf	PXR counter
Cc1nc2ccc(NC(=O)c3oc4ccc(F)cc4c3C)cc2s1	5	1	3	3	86*	121*	20*
COc1ccc(Cc2c(C3CCCCC3)nc3ccc(Br)cn23)c(C)c1	1	·	·	·	·	·	·
O=C(NC(=S)Nc1ccccc1N1CCCC1)c1cccc(F)c1	-1	-1	10	5	80*	91*	43*
O=C1Nc2ccc([N+](=O)[O-])cc2C1(O)N1CCCCC1 (stereo not given)	-2	0	2	2	-1	·	·
CCOc1ccc(C(=O)Nc2ccccc2C(=O)O)cc1	-1	0	4	5	8	·	·
c1ccc(-c2ccc(-c3csnn3)cc2)cc1	-4	0	7	1	86*	96*	17*
O=C(Nc1ccccn1)c1ccc2ccccc2n1	-4	-2	7	3	84*	168*	24*
Cn1c(=O)c([N+](=O)[O-])c(NCCc2ccccc2)c2ccccc21	-5	4	-7	1	81*	89*	49*
Cc1onc(-c2c(F)cccc2Cl)c1C(=O)Nc1nccs1	-2	-2	9	0	0	·	·
COc1ccc(C(=O)NC(=S)Nc2ccccc2F)cc1	1	3	6	6	1	·	·
CC(Sc1nnnn1C1CCCC1)C(=O)Nc1cccc(S(=O)(=O)N2CCOCC2)c1 (stereo not given)	-2	0	2	2	1	·	·
COc1cc2c3c(c1)C1(C(=O)N3C(C)(C)C=C2C)C(C#N)=C(N)Oc2cc(O)ccc21 (stereo not given)	-2	0	-11	-2	93*	39	2
Cc1ccc(Nc2nc(NCCO)nc3c2cnn3C)cc1Cl	-7	-1	9	1	81*	120*	16*
CC/C(=N\NC(=O)c1c[nH]c2ccccc12)c1cccs1	-3	2	-2	7	83*	151*	55*
CC(C)C[C@@H]1CN(CCCC[C@H]2CNC(=O)C(=O)N2CCC2CCCCC2)C(=O)C(=O)N1Cc1ccccc1	-4	·	·	·	·	·	·
CC(C)(C)c1ccc(C(=O)NC(=O)COC(=O)c2ccc(Br)o2)cc1	-4	6	12	1	0	·	·
COc1ccccc1-c1sc2cc3c(cc2c1-c1ccc2c(c1)OCO2)OCO3	4	0	-4	5	93*	126*	162*
CCc1noc(C)c1C(=O)Nc1nc(-c2ccc(F)cc2)c(C)s1	-6	-4	-1	2	95*	85*	28*
CCc1ccc(/C=C2\SC(=S)N(CCCC(=O)NC3=NCCS3)C2=O)cc1	5	-2	-5	-14	·	·	·
Cc1cccc2sc(NC(=O)c3ccc(NS(=O)(=O)c4cccs4)cc3)nc12	9	2	5	1	11	·	·
COc1ccc(/C=N/NC(=O)c2ccccc2NC(=O)c2ccco2)c(OC)c1	1	0	3	2	12	·	·
Cc1cccc(C)c1NC(=O)C(c1ccnc2ccccc12)N1CCN(CCN(C)C)CC1 (stereo not given)	-2	·	·	·	·	·	·
FC(F)(F)c1cc(-c2ccc3c(c2)OCO3)nc(NCc2ccco2)n1	3	0	2	5	91*	75*	26*
COc1ccc2oc(C(=O)OCC(=O)NCc3ccc(OC)c(OC)c3)c(C)c2c1	4	-1	2	0	·	·	·
CCOC(=O)C1(Cc2ccc(OC)cc2)CCN(C(=O)c2cc(C)on2)CC1	0	-3	7	2	5	·	·
SMILES	HTR2A ag	MC4R barr agon	MC4R antagonist	FXN GAA850 act	AHR activator	AHR act cf	PXR counter
CC(=O)Nc1nc(C)c(-c2csc(Nc3ccccn3)n2)s1	-3	-2	4	2	116*	108*	32*
Cn1ncc(Br)c1C(=O)Nc1ccc(F)cc1F	-2	-2	2	1	85*	80*	17*
O=C(OCc1cc(=O)n2ccsc2n1)c1ccccc1NCCO	-2	-1	-2	0	79*	79*	5
Cc1occc1C(=O)NNC(=O)CN1C(=O)NC2(CCCCC2)C1=O	3	0	-2	1	·	·	·
CCCNC(=O)c1ccc2c(=O)c(O)c(-c3ccc(C)cc3)[nH]c2c1	-4	1	5	3	8	·	·
C[C@@H](c1ccccc1)N1C[C@@H](COCc2ccccc2)Oc2cc(N3CCC[C@@H]3CO)ccc2S1(=O)=O	-2	·	·	·	·	·	·
CCn1nccc1C(=O)Nc1ccccc1OC	3	-1	13	0	0	·	·
CCOc1ccccc1C(=O)Nc1cccc2ccccc12	-1	-1	3	1	88*	63*	34*
CN1C(=O)/C(=C/c2ccccc2OCc2ccccc2)NC1=S	-1	-1	-2	2	90*	64*	30*
CCN(CC)CCNc1nc2cc(OC)c(OC)cc2c2nc(-c3ccccc3)nn12	0	-1	-10	-4	90*	17	5
Oc1[nH]c2ccccc2c1N=Nc1ccc(F)cc1	2	0	4	5	94*	91*	7
CS(=O)(=O)N(CC(=O)N1CCCC1)C1CCCCC1	-4	-1	8	-1	·	·	·
CC1CCN(S(=O)(=O)c2cc(C(=O)N3CCN(c4ccccc4)CC3)ccc2Br)CC1	-5	-2	1	-5	·	·	·
c1ccc(OCCCn2nnc(-c3ccncc3)n2)cc1	3	-2	11	-1	-2	·	·
CCSc1nnc(NC(=O)c2cc3c(s2)CCCC3)s1	5	6	-7	3	5	·	·
O=C(CN1CCCc2ccccc21)N/N=C/c1ccccc1	-3	-1	6	1	87*	25	40*
O=C(CNC(=O)c1ccccc1)N/N=C/c1cn[nH]c1-c1ccccc1	-6	-2	3	1	146*	92*	20*
Cc1ccccc1OCC(=O)Nc1sc2c(c1C#N)CC(C)(C)NC2(C)C	5	0	14	0	2	·	·
COc1ccc(-n2c(SCC(=O)Nc3nccs3)nnc2-c2ccc(Cl)cc2)cc1	-1	3	18	-2	·	·	·
O=S(=O)(Cc1ccccc1)N1CCCc2ccccc21	1	0	8	2	125*	114*	80*
COc1cccc(C(NC(C)=O)c2nc(-c3cccc(O)c3)cs2)c1 (stereo not given)	12	1	0	-1	·	·	·
O=C(N/N=C/c1ccc([N+](=O)[O-])o1)c1cc(-c2ccc(-c3ccccc3)cc2)nc2ccccc12	0	-1	-18	-3	128*	43	25*
CCCCNC(=O)COC(=O)CCC(=O)c1ccc(Cl)cc1	5	-1	2	2	3	·	·
Cc1c(Cl)ccc2c(C(=O)NC(C)c3ccncc3)cc(-c3ccncc3)nc12 (stereo not given)	·	·	·	·	28	·	·
